Measured values as given in ChEMBL document CHEMBL1139352, “Synthesis and evaluation of novel inhibitors of Pim-1 and Pim-2 protein kinases” (J Med Chem, 2009).

Tests used:
Mus musculus [1] = test: Toxicity in Swiss Webster mouse assessed as glucose level at 3 mg/kg, ip daily for 7 days measured after 7 days; format: organism-based; parameters: dose 3 mg/kg, route intraperitoneal; conditions: in vivo, 168 h
[2] = biological target: Tyrosine-protein kinase Fyn (Homo sapiens) (UniProt P06241); test: Inhibition of FYN at 5 uM
Mus musculus [3] = test: Toxicity in Swiss Webster mouse assessed as glucose level at 50 mg/kg, ip daily for 7 days measured after 7 days; format: organism-based; parameters: dose 50 mg/kg, route intraperitoneal; conditions: in vivo, 168 h
[4] = Antitumor activity against mouse JC cells xenografted BALB/c mouse assessed as tumor growth inhibition at 50 mg/kg, ip for 5 days per week; format: functional; parameters: scale not given: the % may be the effect or the level left; conditions: route intraperitoneal
How it was run: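 Syngeneic model: female Balb/c mice were implanted subcutaneously with 1 × 10⁶ JC murine mammary adenocarcinoma cells in PBS. Once tumors were palpable, mice were randomized into groups. They received intraperitoneal injections once daily, five days per week, of either vehicle (50% DMSO : 50% PBS) or 50 mg/kg. Tumor volume was taken as (L × W²)/2. n = 5 mice per group; mean ± standard error.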

[5] = biological target: Mitogen-activated protein kinase 14 (Homo sapiens) (UniProt Q16539); test: Inhibition of p38alpha at 5 uM
Mus musculus [6] = test: Toxicity in Swiss Webster mouse assessed as alkaline phosphatase level at 3 mg/kg, ip daily for 7 days measured after 7 days; format: organism-based; parameters: dose 3 mg/kg, route intraperitoneal; conditions: in vivo, 168 h
Mus musculus [7] = test: Toxicity in Swiss Webster mouse assessed as hemoglobin level at 3 mg/kg, ip daily for 7 days measured after 7 days; format: organism-based; parameters: dose 3 mg/kg, route intraperitoneal
[8] = biological target: Cyclin-dependent kinase 2 (Homo sapiens) (UniProt P24941); test: Inhibition of CDK2 at 5 uM
[9] = biological target: Serine/threonine-protein kinase pim-2 (Homo sapiens, UniProt Q9P1W9); test: Inhibition of PIM2 at 5 uM
[10] = biological target: Calcium/calmodulin-dependent protein kinase type IV (Homo sapiens) (UniProt Q16566); test: Inhibition of CAMK4 at 5 uM
Mus musculus [11] = test: Toxicity in Swiss Webster mouse assessed as lymphocyte count at 10 mg/kg, ip daily for 7 days measured after 7 days; format: organism-based; parameters: dose 10 mg/kg, route intraperitoneal; conditions: in vivo, 168 h
[12] = system: Receptor-type tyrosine-protein kinase FLT3 (Homo sapiens), P36888 [D835Y]; test: Inhibition of FLT3(D835Y) at 5 uM
[13] = biological target: Casein kinase I isoform delta (Homo sapiens) (UniProt P48730); test: Inhibition of CK1delta at 5 uM
Mus musculus [14] = test: Toxicity in Swiss Webster mouse assessed as amylase level at 3 mg/kg, ip daily for 7 days measured after 7 days; format: organism-based; parameters: dose 3 mg/kg, route intraperitoneal; conditions: in vivo, 168 h
Mus musculus [15] = test: Toxicity in Swiss Webster mouse assessed as creatinine level at 10 mg/kg, ip daily for 7 days measured after 7 days; format: organism-based; parameters: dose 10 mg/kg, route intraperitoneal; conditions: in vivo, 168 h
Mus musculus [16] = test: Toxicity in Swiss Webster mouse assessed as hemoglobin level at 10 mg/kg, ip daily for 7 days measured after 7 days; format: organism-based; parameters: dose 10 mg/kg, route intraperitoneal; conditions: in vivo, 168 h
Mus musculus [17] = test: Toxicity in Swiss Webster mouse assessed as monocyte count at 50 mg/kg, ip daily for 7 days measured after 7 days; format: organism-based; parameters: dose 50 mg/kg, route intraperitoneal; conditions: in vivo, 168 h
[18] = Inhibition of PKA at 5 uM
Mus musculus [19] = test: Toxicity in Swiss Webster mouse assessed as creatinine level at 50 mg/kg, ip daily for 7 days measured after 7 days; format: organism-based; parameters: dose 50 mg/kg, route intraperitoneal; conditions: in vivo, 168 h
[20] = biological target: MAP kinase-activated protein kinase 5 (Homo sapiens) (UniProt Q8IW41); test: Inhibition of PRAK at 5 uM
[21] = biological target: Dual specificity tyrosine-phosphorylation-regulated kinase 1A (Homo sapiens) (UniProt Q13627); test: Inhibition of DYRK1alpha at 5 uM
Mus musculus [22] = test: Toxicity in Swiss Webster mouse assessed as granulocyte count at 3 mg/kg, ip daily for 7 days measured after 7 days; format: organism-based; parameters: dose 3 mg/kg, route intraperitoneal; conditions: in vivo, 168 h
Mus musculus [23] = test: Toxicity in Swiss Webster mouse assessed as white blood cell count at 10 mg/kg, ip daily for 7 days measured after 7 days; format: organism-based; parameters: dose 10 mg/kg, route intraperitoneal; conditions: in vivo, 168 h
How it was run: (§1)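 Six-week-old female Swiss Webster mice (about 25 g) received intraperitoneal injections daily for 7 days. Doses were 3, 10 or 50 mg/kg, with a vehicle group (30% PEG-400, 5% Tween-80, 65% DMSO). Values are reported as ranges per group.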

[24] = biological target: RAC-gamma serine/threonine-protein kinase (Homo sapiens) (UniProt Q9Y243); test: Inhibition of AKT3 at 5 uM
[25] = biological target: Tyrosine-protein kinase BTK (Homo sapiens) (UniProt Q06187); test: Inhibition of BTK at 5 uM
Mus musculus [26] = test: Toxicity in Swiss Webster mouse assessed as alkaline phosphatase level at 50 mg/kg, ip daily for 7 days measured after 7 days; format: organism-based; parameters: dose 50 mg/kg, route intraperitoneal; conditions: in vivo, 168 h
[27] = biological target: Serine/threonine-protein kinase MARK1 (Homo sapiens) (UniProt Q9P0L2); test: Inhibition of MARK1 at 5 uM
[28] = biological target: Glycogen synthase kinase-3 beta (Homo sapiens) (UniProt P49841); test: Inhibition of GSK3-beta at 5 uM
Mus musculus [29] = test: Toxicity in Swiss Webster mouse assessed as granulocyte count at 50 mg/kg, ip daily for 7 days measured after 7 days; format: organism-based; parameters: dose 50 mg/kg, route intraperitoneal; conditions: in vivo, 168 h
Mus musculus [30] = test: Toxicity in Swiss Webster mouse assessed as albumin level at 50 mg/kg, ip daily for 7 days measured after 7 days; format: organism-based; parameters: dose 50 mg/kg, route intraperitoneal; conditions: in vivo, 168 h
[31] = biological target: RAC-alpha serine/threonine-protein kinase (Homo sapiens) (UniProt P31749); test: Inhibition of AKT1 at 5 uM
[32] = biological target: Tyrosine-protein kinase Lck (Homo sapiens) (UniProt P06239); test: Inhibition of LCK at 5 uM
Mus musculus [33] = test: Toxicity in Swiss Webster mouse assessed as blood urea nitrogen level at 50 mg/kg, ip daily for 7 days measured after 7 days; format: organism-based; parameters: dose 50 mg/kg, route intraperitoneal; conditions: in vivo, 168 h
[34] = biological target: Protein kinase C zeta type (Homo sapiens) (UniProt Q05513); test: Inhibition of PKCzeta at 5 uM
[35] = biological target: Tyrosine-protein kinase JAK2 (Homo sapiens) (UniProt O60674); test: Inhibition of JAK2 at 5 uM
Mus musculus [36] = test: Toxicity in Swiss Webster mouse assessed as alanine aminotransferase level at 50 mg/kg, ip daily for 7 days measured after 7 days; format: organism-based; parameters: dose 50 mg/kg, route intraperitoneal; conditions: in vivo, 168 h
Mus musculus [37] = test: Toxicity in Swiss Webster mouse assessed as white blood cell count at 50 mg/kg, ip daily for 7 days measured after 7 days; format: organism-based; parameters: dose 50 mg/kg, route intraperitoneal; conditions: in vivo, 168 h; how it was run: as §1
[38] = biological target: Aurora kinase A (Homo sapiens) (UniProt O14965); test: Inhibition of AurA at 5 uM
Mus musculus [39] = test: Toxicity in Swiss Webster mouse assessed as Na+ level at 50 mg/kg, ip daily for 7 days measured after 7 days; format: organism-based; parameters: dose 50 mg/kg, route intraperitoneal; conditions: in vivo, 168 h
[40] = biological target: Ribosomal protein S6 kinase alpha-1 (Homo sapiens) (UniProt Q15418); test: Inhibition of RSK1 at 5 uM
[41] = biological target: Serine/threonine-protein kinase PAK 2 (Homo sapiens) (UniProt Q13177); test: Inhibition of PAK2 at 5 uM
[42] = biological target: Mitogen-activated protein kinase kinase kinase kinase 4 (Homo sapiens) (UniProt O95819); test: Inhibition of HGK at 5 uM
Mus musculus [43] = test: Toxicity in Swiss Webster mouse assessed as white blood cell count at 3 mg/kg, ip daily for 7 days measured after 7 days; format: organism-based; parameters: dose 3 mg/kg, route intraperitoneal; conditions: in vivo, 168 h; how it was run: as §1
Mus musculus [44] = test: Toxicity in Swiss Webster mouse assessed as Na+ level at 3 mg/kg, ip daily for 7 days measured after 7 days; format: organism-based; parameters: dose 3 mg/kg, route intraperitoneal; conditions: in vivo, 168 h
[45] = biological target: RAF proto-oncogene serine/threonine-protein kinase (Homo sapiens) (UniProt P04049); test: Inhibition of c-Raf at 5 uM

Chain of Tyrosine-protein kinase BTK (Homo sapiens) (Q06187 whole entry): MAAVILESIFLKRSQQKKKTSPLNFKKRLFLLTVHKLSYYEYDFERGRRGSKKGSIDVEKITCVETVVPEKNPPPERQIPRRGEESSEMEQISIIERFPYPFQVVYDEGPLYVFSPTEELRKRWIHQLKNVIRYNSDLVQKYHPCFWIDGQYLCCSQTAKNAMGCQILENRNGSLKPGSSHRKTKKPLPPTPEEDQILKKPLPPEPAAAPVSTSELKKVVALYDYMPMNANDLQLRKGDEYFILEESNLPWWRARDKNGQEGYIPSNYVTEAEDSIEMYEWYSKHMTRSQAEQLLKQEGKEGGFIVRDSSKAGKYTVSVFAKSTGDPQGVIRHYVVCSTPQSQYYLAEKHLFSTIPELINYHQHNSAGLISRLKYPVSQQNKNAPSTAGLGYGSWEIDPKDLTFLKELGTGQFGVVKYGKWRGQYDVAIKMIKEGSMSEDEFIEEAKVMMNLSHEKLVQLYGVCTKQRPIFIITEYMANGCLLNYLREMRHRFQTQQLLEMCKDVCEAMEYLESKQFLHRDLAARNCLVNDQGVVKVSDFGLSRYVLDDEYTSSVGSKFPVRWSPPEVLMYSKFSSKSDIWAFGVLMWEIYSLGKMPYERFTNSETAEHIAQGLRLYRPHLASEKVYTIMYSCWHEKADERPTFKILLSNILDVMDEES
Chain of RAC-gamma serine/threonine-protein kinase (Homo sapiens) (Q9Y243 whole entry): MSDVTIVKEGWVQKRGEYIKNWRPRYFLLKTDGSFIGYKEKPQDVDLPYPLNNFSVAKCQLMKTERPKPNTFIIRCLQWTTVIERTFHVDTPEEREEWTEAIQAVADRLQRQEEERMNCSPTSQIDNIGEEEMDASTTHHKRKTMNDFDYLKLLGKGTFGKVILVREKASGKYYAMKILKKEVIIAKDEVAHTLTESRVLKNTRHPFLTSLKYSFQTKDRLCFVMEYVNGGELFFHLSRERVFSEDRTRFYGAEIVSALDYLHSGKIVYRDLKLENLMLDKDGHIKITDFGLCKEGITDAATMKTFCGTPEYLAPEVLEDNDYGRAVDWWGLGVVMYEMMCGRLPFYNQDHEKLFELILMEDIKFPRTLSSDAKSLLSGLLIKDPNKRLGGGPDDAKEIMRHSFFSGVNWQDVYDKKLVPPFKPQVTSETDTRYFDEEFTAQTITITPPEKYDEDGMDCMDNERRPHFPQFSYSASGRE
Chain of Mitogen-activated protein kinase kinase kinase kinase 4 (Homo sapiens) (O95819 2-1239 limits assumed): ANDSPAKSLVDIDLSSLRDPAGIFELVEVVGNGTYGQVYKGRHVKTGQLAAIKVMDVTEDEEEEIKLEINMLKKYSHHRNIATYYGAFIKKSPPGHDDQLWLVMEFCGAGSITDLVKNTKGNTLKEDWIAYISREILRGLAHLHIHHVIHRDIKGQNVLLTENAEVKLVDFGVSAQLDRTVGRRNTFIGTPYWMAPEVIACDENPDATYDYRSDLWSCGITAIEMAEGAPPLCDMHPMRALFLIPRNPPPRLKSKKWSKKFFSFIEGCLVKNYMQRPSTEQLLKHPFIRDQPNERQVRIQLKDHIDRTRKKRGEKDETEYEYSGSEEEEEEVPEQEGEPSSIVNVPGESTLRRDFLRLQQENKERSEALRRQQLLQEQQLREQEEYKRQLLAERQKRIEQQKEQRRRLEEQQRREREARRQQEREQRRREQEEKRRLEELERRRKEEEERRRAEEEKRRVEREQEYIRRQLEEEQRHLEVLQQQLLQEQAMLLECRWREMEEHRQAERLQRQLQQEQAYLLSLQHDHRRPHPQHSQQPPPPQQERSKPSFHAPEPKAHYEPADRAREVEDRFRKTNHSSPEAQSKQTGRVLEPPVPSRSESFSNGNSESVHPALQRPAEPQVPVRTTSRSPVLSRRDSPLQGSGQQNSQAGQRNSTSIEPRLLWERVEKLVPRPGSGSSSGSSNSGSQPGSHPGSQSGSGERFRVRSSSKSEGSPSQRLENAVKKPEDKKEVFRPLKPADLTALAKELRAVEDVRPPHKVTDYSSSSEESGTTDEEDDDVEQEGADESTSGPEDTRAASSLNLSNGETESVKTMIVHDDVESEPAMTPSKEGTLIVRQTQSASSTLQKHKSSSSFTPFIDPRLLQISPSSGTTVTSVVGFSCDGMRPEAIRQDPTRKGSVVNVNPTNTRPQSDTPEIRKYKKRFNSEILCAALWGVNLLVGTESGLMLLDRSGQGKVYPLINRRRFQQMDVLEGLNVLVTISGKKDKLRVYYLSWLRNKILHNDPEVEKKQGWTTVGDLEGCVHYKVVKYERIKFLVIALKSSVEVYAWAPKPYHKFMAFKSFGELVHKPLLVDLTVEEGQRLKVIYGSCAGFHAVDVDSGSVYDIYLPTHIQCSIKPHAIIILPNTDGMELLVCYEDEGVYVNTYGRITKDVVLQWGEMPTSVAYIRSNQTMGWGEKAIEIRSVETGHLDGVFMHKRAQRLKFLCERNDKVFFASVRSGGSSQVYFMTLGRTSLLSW
Chain of Ribosomal protein S6 kinase alpha-1 (Homo sapiens) (Q15418 whole entry): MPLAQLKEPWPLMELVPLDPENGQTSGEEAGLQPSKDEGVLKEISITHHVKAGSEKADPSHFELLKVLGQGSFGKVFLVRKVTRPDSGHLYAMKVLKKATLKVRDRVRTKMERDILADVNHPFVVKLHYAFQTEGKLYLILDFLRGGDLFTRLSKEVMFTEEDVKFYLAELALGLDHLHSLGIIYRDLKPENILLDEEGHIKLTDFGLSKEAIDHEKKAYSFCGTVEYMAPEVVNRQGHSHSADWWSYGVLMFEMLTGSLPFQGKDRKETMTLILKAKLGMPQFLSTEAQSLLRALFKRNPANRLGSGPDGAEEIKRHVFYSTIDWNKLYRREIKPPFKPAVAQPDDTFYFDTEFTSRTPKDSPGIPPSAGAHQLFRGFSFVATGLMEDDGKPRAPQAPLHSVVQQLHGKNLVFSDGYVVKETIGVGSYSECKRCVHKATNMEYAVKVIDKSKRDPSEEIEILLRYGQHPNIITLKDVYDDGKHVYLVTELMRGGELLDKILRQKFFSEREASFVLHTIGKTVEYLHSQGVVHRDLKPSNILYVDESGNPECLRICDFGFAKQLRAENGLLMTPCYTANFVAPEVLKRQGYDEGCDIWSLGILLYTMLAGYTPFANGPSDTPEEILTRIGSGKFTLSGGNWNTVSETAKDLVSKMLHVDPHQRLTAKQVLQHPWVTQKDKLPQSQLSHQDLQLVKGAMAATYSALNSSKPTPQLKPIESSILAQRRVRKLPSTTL
Chain of Calcium/calmodulin-dependent protein kinase type IV (Homo sapiens) (Q16566 whole entry): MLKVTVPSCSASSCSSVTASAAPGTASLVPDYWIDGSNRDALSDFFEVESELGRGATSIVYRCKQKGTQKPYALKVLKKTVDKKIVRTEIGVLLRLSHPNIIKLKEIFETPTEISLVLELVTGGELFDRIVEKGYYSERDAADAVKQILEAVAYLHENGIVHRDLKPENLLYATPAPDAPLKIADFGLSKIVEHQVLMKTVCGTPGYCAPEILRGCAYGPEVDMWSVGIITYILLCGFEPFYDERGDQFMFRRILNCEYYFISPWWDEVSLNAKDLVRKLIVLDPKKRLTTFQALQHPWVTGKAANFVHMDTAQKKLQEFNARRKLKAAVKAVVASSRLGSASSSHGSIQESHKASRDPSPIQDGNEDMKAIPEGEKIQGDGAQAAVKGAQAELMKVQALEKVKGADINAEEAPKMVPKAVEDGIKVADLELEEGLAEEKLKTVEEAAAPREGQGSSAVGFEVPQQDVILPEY
Chain of Tyrosine-protein kinase Lck (Homo sapiens) (P06239 2-509 limits assumed): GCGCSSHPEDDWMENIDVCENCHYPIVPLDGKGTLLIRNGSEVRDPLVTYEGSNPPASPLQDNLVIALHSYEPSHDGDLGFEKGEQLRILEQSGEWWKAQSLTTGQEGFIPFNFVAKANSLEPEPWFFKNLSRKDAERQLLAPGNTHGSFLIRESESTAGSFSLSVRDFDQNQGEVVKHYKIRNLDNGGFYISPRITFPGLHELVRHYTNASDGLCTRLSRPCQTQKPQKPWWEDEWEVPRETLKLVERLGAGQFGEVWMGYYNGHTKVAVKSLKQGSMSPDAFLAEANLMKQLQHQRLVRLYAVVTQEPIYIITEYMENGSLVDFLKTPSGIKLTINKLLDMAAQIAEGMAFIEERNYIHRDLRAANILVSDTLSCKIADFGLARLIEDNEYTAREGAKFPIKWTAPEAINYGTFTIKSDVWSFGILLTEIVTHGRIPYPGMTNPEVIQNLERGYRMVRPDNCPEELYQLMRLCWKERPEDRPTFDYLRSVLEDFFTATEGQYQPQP
Chain of Aurora kinase A (Homo sapiens) (O14965 whole entry): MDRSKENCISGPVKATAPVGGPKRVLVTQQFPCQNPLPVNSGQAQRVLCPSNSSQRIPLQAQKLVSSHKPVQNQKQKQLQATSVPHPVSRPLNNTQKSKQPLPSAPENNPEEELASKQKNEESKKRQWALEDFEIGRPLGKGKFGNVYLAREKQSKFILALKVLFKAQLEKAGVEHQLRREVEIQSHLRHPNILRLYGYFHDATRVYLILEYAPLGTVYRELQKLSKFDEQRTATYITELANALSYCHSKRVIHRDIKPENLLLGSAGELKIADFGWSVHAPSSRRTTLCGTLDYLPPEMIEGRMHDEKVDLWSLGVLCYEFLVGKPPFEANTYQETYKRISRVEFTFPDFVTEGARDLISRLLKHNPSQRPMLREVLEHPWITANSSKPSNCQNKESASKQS
Chain of Serine/threonine-protein kinase pim-2 (Q9P1W9 whole entry, looked up): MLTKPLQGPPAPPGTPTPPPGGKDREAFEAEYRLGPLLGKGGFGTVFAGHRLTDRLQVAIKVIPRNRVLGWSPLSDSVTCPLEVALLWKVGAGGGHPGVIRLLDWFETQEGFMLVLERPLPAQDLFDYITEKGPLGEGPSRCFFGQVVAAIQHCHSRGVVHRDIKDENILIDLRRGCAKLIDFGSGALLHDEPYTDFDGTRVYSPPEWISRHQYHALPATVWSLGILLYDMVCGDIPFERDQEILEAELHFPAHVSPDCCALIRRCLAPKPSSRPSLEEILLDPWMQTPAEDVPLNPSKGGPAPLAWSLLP

## CCCOc1ccc(/C=C2\SC(=O)NC2=O)cc1
Mus musculus [1]
  Activity: 80 mg/dL
[2]
  inhibition: 0%
Mus musculus [3]
  Activity: 136 mg/dL
[4]
  Activity: 50%
[5]
  inhibition: 0%
Mus musculus [6]
  Activity: 85 U/L
Mus musculus [7]
  Activity: 12.8 g/dL
[8]
  inhibition: -2%
[9]
  inhibition: 62%
[10]
  inhibition: -8%
Mus musculus [11]
  Activity: 3.94 ×10⁹ /L
[12]
  inhibition: 9%
[13]
  inhibition: 7%
Mus musculus [14]
  Activity: 878 U/L
Mus musculus [15]
  Activity: 0.2 mg/dL
Mus musculus [16]
  Activity: 11.7 g/dL
Mus musculus [17]
  Activity: 0.04 ×10⁹ /L
[18]
  inhibition: 3%
Mus musculus [19]
  Activity: 0.2 mg/dL
[20]
  inhibition: 4%
[21]
  inhibition: 68%
Mus musculus [22]
  Activity: 0.01 ×10⁹ /L
Mus musculus [23]
  Activity: 4.95 ×10⁹ /L
[24]
  inhibition: 3%
[25]
  inhibition: 7%
Mus musculus [26]
  Activity: 80 U/L
[27]
  inhibition: -6%
[28]
  inhibition: 3%
Mus musculus [29]
  Activity: 0.08 ×10⁹ /L
Mus musculus [30]
  Activity: 2.6 g/dL
[31]
  inhibition: 6%
[32]
  inhibition: 3%
Mus musculus [33]
  Activity: 14 mg/dL
[34]
  inhibition: 3%
[35]
  inhibition: 18%
Mus musculus [36]
  Activity: 37 U/L
Mus musculus [37]
  Activity: 3.65 ×10⁹ /L
[38]
  inhibition: 4%
Mus musculus [39]
  Activity: 145 mmol/L
[40]
  inhibition: 5%
[41]
  inhibition: -1%
[42]
  inhibition: 9%
Mus musculus [43]
  Activity: 3.73 ×10⁹ /L
Mus musculus [44]
  Activity: 150 mmol/L
[45]
  inhibition: -1%
